Data published in ChEMBL document CHEMBL1139768, “The discovery of potent, selective, and orally bioavailable hNK1 antagonists derived from pyrrolidine” (Bioorg Med Chem Lett, 2007).

What was measured:
Gerbillinae [1] = experiment: Inhibition of GR-73632-induced foot tapping in gerbils at 3 mg/kg, iv after 24 hrs; assay type: functional; settings: for inhibition in vivo at 3 mg/kg: Gerbillinae, iv, 24 h; for Inhibition: 3 mg/kg
Substance-P receptor [2] = molecular target: T1, Substance-P receptor (Homo sapiens, UniProt P25103); experiment: Displacement of [125I]-SP from human NK1 receptor expressed in CHO cells
T1 sequence (P25103 whole entry): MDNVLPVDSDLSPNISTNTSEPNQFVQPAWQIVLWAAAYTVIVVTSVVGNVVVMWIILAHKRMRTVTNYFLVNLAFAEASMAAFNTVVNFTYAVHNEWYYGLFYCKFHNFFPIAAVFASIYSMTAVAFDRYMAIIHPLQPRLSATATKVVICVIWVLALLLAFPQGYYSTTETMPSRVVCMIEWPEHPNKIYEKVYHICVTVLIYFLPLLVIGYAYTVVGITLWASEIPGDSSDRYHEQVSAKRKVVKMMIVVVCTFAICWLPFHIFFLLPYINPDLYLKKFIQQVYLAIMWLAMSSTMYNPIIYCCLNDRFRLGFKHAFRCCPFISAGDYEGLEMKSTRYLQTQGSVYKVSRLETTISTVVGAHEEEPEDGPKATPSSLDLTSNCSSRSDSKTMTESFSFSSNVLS

[3] = Volume of distribution in rhesus monkey; assay type: ADME, organism-based, Macaca mulatta; settings: in vivo
[4] = Half life in rhesus monkey; assay type: ADME, organism-based, Macaca mulatta; settings: in vivo
[5] = Plasma clearance in rhesus monkey; assay type: ADME, organism-based, Macaca mulatta
Cavia porcellus = experiment: Inhibition of separation-induced vocalizations in po dosed guinea pig after 4 hrs; assay type: functional; settings: read-out: ID50 (the source's name)
Method in brief: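 Guinea pig pups were dosed orally, and separation-induced vocalizations were measured 4 h later. ID50 is given in mg/kg.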

[6] = Oral bioavailability in rhesus monkey; assay type: ADME, organism-based, Macaca mulatta; settings: in vivo
Gerbillinae [7] = experiment: Inhibition of GR-73632-induced foot tapping in orally dosed gerbils after 4 hrs; settings: po, read-out: ID50 (the source's name)
[8] = Volume of distribution in rat; assay type: ADME, organism-based; settings: in vivo
[9] = Half life in dog; assay type: ADME, organism-based, Canis lupus familiaris; settings: in vivo
Gerbillinae [10] = experiment: Inhibition of GR-73632-induced foot tapping in iv dosed gerbils; assay type: functional; settings: for ED50: Gerbillinae, iv, read-out: ID50 (the source's name)
Gerbillinae [11] = experiment: Inhibition of GR-73632-induced foot tapping in iv dosed gerbils after 24 hrs; assay type: functional; settings: Gerbillinae, iv, 24 h; read-out: ID50 (the source's name)
Neuromedin-K receptor = molecular target: T2, Neuromedin-K receptor (Homo sapiens, UniProt P29371); experiment: Binding affinity to NK3 receptor
T2 sequence (P29371 whole entry): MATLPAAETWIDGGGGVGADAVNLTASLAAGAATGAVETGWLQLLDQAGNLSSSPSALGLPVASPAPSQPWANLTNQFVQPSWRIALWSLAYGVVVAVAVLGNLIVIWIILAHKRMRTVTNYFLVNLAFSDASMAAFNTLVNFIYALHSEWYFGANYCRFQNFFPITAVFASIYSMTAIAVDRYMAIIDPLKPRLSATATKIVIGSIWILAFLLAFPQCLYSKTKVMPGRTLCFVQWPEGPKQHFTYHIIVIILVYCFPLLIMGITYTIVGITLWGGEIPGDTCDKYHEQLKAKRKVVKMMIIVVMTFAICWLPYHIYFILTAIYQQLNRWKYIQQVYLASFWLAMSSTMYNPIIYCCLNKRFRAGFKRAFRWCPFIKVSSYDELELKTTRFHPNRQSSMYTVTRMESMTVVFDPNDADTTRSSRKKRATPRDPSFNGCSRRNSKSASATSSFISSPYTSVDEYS

[12] = Plasma clearance in rat; assay type: ADME, organism-based
Substance-K receptor = molecular target: T3, Substance-K receptor (Homo sapiens, UniProt P21452); experiment: Binding affinity to NK2 receptor
T3 sequence (P21452 whole entry): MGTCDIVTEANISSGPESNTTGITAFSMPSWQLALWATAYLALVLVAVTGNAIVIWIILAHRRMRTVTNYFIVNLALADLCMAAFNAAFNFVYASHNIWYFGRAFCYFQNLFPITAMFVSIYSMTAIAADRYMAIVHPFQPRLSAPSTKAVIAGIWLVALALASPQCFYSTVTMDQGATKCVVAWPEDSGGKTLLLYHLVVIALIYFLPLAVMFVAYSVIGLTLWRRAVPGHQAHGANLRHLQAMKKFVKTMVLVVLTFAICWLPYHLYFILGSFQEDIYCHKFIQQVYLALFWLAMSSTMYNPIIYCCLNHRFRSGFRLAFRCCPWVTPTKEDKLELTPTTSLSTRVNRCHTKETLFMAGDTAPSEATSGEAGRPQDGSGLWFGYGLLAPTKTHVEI

Rhesus monkey = experiment: Receptor occupancy at NK1 receptor in iv dosed rhesus monkey brain after 4 hrs; assay type: functional, Macaca mulatta
Method in brief: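 Rhesus macaques received a 4-h iv infusion. Brain NK1 receptor occupancy was measured by PET and related to plasma steady-state concentration to estimate 50% and 90% occupancy levels.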

[13] = Oral bioavailability in dog; assay type: ADME, organism-based, Canis lupus familiaris; settings: in vivo
Gerbillinae [14] = experiment: Inhibition of GR-73632-induced foot tapping in gerbils at 1 mg/kg, iv; assay type: functional
[15] = Volume of distribution in dog; assay type: ADME, organism-based, Canis lupus familiaris; settings: in vivo
[16] = Oral bioavailability in rat; assay type: ADME, organism-based; settings: in vivo
Gerbillinae [17] = experiment: Inhibition of GR-73632-induced foot tapping in orally dosed gerbils after 1 hr; settings: po, read-out: ID50 (the source's name)
[18] = Half life in rat; assay type: ADME, organism-based; settings: in vivo
[19] = Plasma clearance in dog; assay type: ADME, organism-based, Canis lupus familiaris
Gerbillinae [20] = experiment: Inhibition of GR-73632-induced foot tapping in gerbils at 6 mg/kg, iv after 24 hrs; assay type: functional
Gerbillinae [21] = experiment: Inhibition of GR-73632-induced foot tapping in gerbils at 3 mg/kg, iv; assay type: functional
Substance-P receptor [22] = molecular target: T1, Substance-P receptor; experiment: Displacement of [125I]-SP from human NK1 receptor expressed in CHO cells at 100 nM

**Q.** For `C[C@@H](O[C@@H]1CN(C2=CC(=O)OC2)C[C@H]1c1ccc(F)cc1)c1cc(C(F)(F)F)cc(C(F)(F)F)c1`, which inhibition in vivo at 3 mg/kg (Gerbillinae [1]) is on record?
**A.** 67%

**Q.** What about the IC50 (Substance-P receptor [2]) of the same molecule?
**A.** 0.16 nM

**Q.** Which Vd [3] does the source give for `C[C@@H](O[C@@H]1CN(C2=CC(=O)CC2)C[C@H]1c1ccc(F)cc1)c1cc(C(F)(F)F)cc(C(F)(F)F)c1` here?
**A.** 2.3 L/kg

**Q.** What about the half-life [4] of the same molecule?
**A.** 5.7 h

**Q.** What about the clearance [5] of the same molecule?
**A.** 4.5 mL/min/kg

**Q.** What about the ED50 (Cavia porcellus) of the same molecule?
**A.** 0.17 mg/kg

**Q.** What about the bioavailability [6] of the same molecule?
**A.** 68%

**Q.** And the ED50 (Gerbillinae [7])?
**A.** 0.25 mg/kg

**Q.** What about the Vd [8] of the same molecule?
**A.** 6.2 L/kg

**Q.** What about the half-life [9] of the same molecule?
**A.** 20 h

**Q.** And the ED50 (Gerbillinae [10])?
**A.** 0.1 mg/kg

**Q.** And the ED50 (Gerbillinae [11])?
**A.** 0.045 mg/kg

**Q.** What about the IC50 (Neuromedin-K receptor) of the same molecule?
**A.** > 3000 nM

**Q.** And the clearance [12]?
**A.** 19.6 mL/min/kg

**Q.** And the IC50 (Substance-K receptor)?
**A.** 1730 nM

**Q.** What about the inhibition in vivo at 3 mg/kg (Gerbillinae [1]) of the same molecule?
**A.** 100%

**Q.** What about the Occ50 (Rhesus monkey) of the same molecule?
**A.** 33 ng/mL

**Q.** What about the Occ90 (Rhesus monkey) of the same molecule?
**A.** 300 ng/mL

**Q.** What about the bioavailability [13] of the same molecule?
**A.** 100%

**Q.** What about the inhibition in vivo at 1 mg/kg (Gerbillinae [14]) of the same molecule?
**A.** 100%

**Q.** What about the Vd [15] of the same molecule?
**A.** 1.6 L/kg

**Q.** And the bioavailability [16]?
**A.** 100%

**Q.** What about the ED50 (Gerbillinae [17]) of the same molecule?
**A.** 0.9 mg/kg

**Q.** What about the IC50 (Substance-P receptor [2]) of the same molecule?
**A.** 0.11 nM

**Q.** And the half-life [18]?
**A.** 3.6 h

**Q.** And the clearance [19]?
**A.** 1 mL/min/kg

**Q.** What does the source list for `CC(C)NC(=O)N1C[C@@H](O[C@H](C)c2cc(C(F)(F)F)cc(C(F)(F)F)c2)[C@H](c2ccc(F)cc2)C1`?
**A.** inhibition in vivo at 6 mg/kg (Gerbillinae [20]): 86%; ED50 (Gerbillinae [11]): 0.8 mg/kg; inhibition in vivo at 1 mg/kg (Gerbillinae [14]): 64%; IC50 (Substance-P receptor [2]): 0.06 nM

**Q.** What does the source list for `CC1CC(N2C[C@@H](O[C@H](C)c3cc(C(F)(F)F)cc(C(F)(F)F)c3)[C@H](c3ccc(F)cc3)C2)=CC1=O` (stereo in doubt)?
**A.** Inhibition (Gerbillinae [1]): 2%; IC50 (Substance-P receptor [2]): 0.09 nM

**Q.** For `CC1=C(N2C[C@@H](O[C@H](C)c3cc(C(F)(F)F)cc(C(F)(F)F)c3)[C@H](c3ccc(F)cc3)C2)CCC1=O`, which inhibition in vivo at 3 mg/kg (Gerbillinae [1]) is on record?
**A.** 67%

**Q.** And the IC50 (Substance-P receptor [2])?
**A.** 0.13 nM

**Q.** With `CC(=O)N1CCN(C(=O)N2C[C@@H](O[C@H](C)c3cc(C(F)(F)F)cc(C(F)(F)F)c3)[C@H](c3ccc(F)cc3)C2)CC1` as the molecule, how does the inhibition in vivo at 3 mg/kg (Gerbillinae [1]) read?
**A.** 57%

**Q.** What about the IC50 (Substance-P receptor [2]) of the same molecule?
**A.** 0.3 nM

**Q.** For `C[C@@H](O[C@@H]1CN(C(=O)[C@@H]2COC(=O)N2)C[C@H]1c1ccc(F)cc1)c1cc(C(F)(F)F)cc(C(F)(F)F)c1`, which inhibition in vivo at 3 mg/kg (Gerbillinae [1]) is on record?
**A.** 13%

**Q.** And the IC50 (Substance-P receptor [2])?
**A.** 0.34 nM

**Q.** Which inhibition in vivo at 3 mg/kg (Gerbillinae [1]) does the source give for `C[C@@H](O[C@@H]1CN(C2=CC(=O)CC(C)(C)C2)C[C@H]1c1ccccc1)c1cc(C(F)(F)F)cc(C(F)(F)F)c1` here?
**A.** 5%

**Q.** And the IC50 (Substance-P receptor [2])?
**A.** 0.13 nM

**Q.** What does the source list for `C[C@@H](O[C@@H]1CN(C(=O)C(C)(C)C)C[C@H]1c1ccccc1)c1cc(C(F)(F)F)cc(C(F)(F)F)c1`?
**A.** inhibition in vivo at 6 mg/kg (Gerbillinae [20]): 45%; IC50 (Substance-P receptor [2]): 0.18 nM

**Q.** What does the source list for `C[C@@H](O[C@@H]1CN(C2=CC(=O)CC2)C[C@H]1c1ccccc1)c1cc(C(F)(F)F)cc(C(F)(F)F)c1`?
**A.** inhibition in vivo at 3 mg/kg (Gerbillinae [21]): 100%; ED50 (Gerbillinae [10]): 0.9 mg/kg; ED50 (Gerbillinae [11]): 1.1 mg/kg; inhibition in vivo at 3 mg/kg (Gerbillinae [1]): 100%; IC50 (Substance-P receptor [2]): 0.07 nM

**Q.** Which inhibition (Substance-P receptor [22]) does the source give for `CC(=O)N1C[C@@H](O[C@@H](C)c2cc(C(F)(F)F)cc(C(F)(F)F)c2)[C@H](c2ccccc2)C1` here?
**A.** 18%

**Q.** Which inhibition in vivo at 3 mg/kg (Gerbillinae [21]) does the source give for `C[C@@H](O[C@@H]1CN(C2=CC(=O)C(O)C2)C[C@H]1c1ccc(F)cc1)c1cc(C(F)(F)F)cc(C(F)(F)F)c1` (single isomer, unassigned; diastereomer A) here?
**A.** 100%

**Q.** What about the ID50 (Gerbillinae [10]) of the same molecule?
**A.** 0.5 mg/kg

**Q.** What about the ED50 (Gerbillinae [11]) of the same molecule?
**A.** 0.7 mg/kg

**Q.** And the Inhibition (Gerbillinae [1])?
**A.** 100%

**Q.** And the IC50 (Substance-P receptor [2])?
**A.** 0.22 nM

**Q.** What does the source list for `CC(=O)N1CCC(C(=O)N2C[C@@H](O[C@H](C)c3cc(C(F)(F)F)cc(C(F)(F)F)c3)[C@H](c3ccc(F)cc3)C2)CC1`?
**A.** inhibition in vivo at 3 mg/kg (Gerbillinae [1]): 50%; IC50 (Substance-P receptor [2]): 0.07 nM

**Q.** For `C[C@@H](O[C@@H]1CN(C(=O)NC(C)(C)C)C[C@H]1c1ccc(F)cc1)c1cc(C(F)(F)F)cc(C(F)(F)F)c1`, which inhibition in vivo at 6 mg/kg (Gerbillinae [20]) is on record?
**A.** 6%

**Q.** And the inhibition in vivo at 1 mg/kg (Gerbillinae [14])?
**A.** 28%

**Q.** And the IC50 (Substance-P receptor [2])?
**A.** 0.14 nM

**Q.** With `CC1CC(=O)C=C1N1C[C@@H](O[C@H](C)c2cc(C(F)(F)F)cc(C(F)(F)F)c2)[C@H](c2ccc(F)cc2)C1` (mixture of isomers) as the molecule, how does the inhibition in vivo at 3 mg/kg (Gerbillinae [1]) read?
**A.** 79%

**Q.** And the IC50 (Substance-P receptor [2])?
**A.** 0.11 nM

**Q.** With `C[C@@H](O[C@@H]1CN(C(=O)N(C)C)C[C@H]1c1ccc(F)cc1)c1cc(C(F)(F)F)cc(C(F)(F)F)c1` as the molecule, how does the IC50 (Substance-P receptor [2]) read?
**A.** 0.38 nM
